Reference: ChEMBL document CHEMBL1671864, “First assessment in humans of the safety, tolerability, pharmacokinetics, and ex vivo pharmacodynamic antimalarial activity of the new artemisinin derivative artemisone” (Antimicrob Agents Chemother, 2008)
Converted amounts (≈) assume the structure as drawn.

What was measured:
[1] = tested on: Plasma; test: Tmax in healthy human plasma assessed as metabolite BAY 78-1787 Tmax at 40 mg, po administered as two 20 mg immediate release tablets daily for 3 days during 10 hrs overnight fasting state measured after 3 day; assay type: ADME, organism-based; details: in vivo, 72 h
In short: (§1)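 Healthy Caucasian men (8 active, 4 placebo per dose) dosed with tablets daily for 3 days after 10-h fast. Lithium-heparin plasma sampled predose and 0.25–14 h after day-1 and day-3 doses, stored frozen. Parent and M1–M3 quantified by LC/MS-MS in positive-ion MRM. Tmax taken directly from observed individual data.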

[2] = tested on: Plasma; test: Ratio of AUC (0 to infinity) for metabolite BAY 78-1787 to AUC (0 to infinity) for compound in healthy human plasma at 40 mg, po administered as single dose for 3 days measured after 1 day; assay type: ADME, organism-based; details: in vivo, 24 h
In short: (§2)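 Healthy Caucasian men (8 active, 4 placebo per dose) dosed with tablets daily for 3 days after 10-h fast. Plasma sampled 0.25–14 h after first and last doses. Parent and metabolites M1–M3 measured by LC/MS-MS (200 µl plasma). Metabolic ratio is metabolite AUC0-∞ divided by parent AUC0-∞ (log-linear trapezoidal, extrapolated by last concentration/kel). First vs third dose compared by paired t test.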

[3] = tested on: Plasma; test: Cmax in healthy human plasma assessed as metabolite BAY 78-1787 Cmax at 40 mg, po administered as two 20 mg immediate release tablets daily for 3 days during 10 hrs overnight fasting state measured after 1 day; assay type: ADME, organism-based; design: dose 40 mg, route oral; details: in vivo, 24 h
In short: (§3)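 Healthy Caucasian male volunteers took 40 mg (two 20-mg IR tablets) or 80 mg (four tablets) orally once daily for 3 days, with 240 ml water after a 10-h fast. Plasma was sampled predose to 14 h after the first and last doses. M1/M2/M3 were quantified by LC/MS-MS MRM against a D4-labelled internal standard. Cmax was read from observed data and AUC by log-linear trapezoidal rule, noncompartmental, geometric means.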

[4] = tested on: Plasma; test: AUC in healthy human plasma assessed as metabolite BAY 78-1787 AUC at 80 mg, po administered as four 20 mg immediate release tablets daily for 3 days during 10 hrs overnight fasting state measured after 1 day; assay type: ADME, organism-based; design: dose 80 mg, time < 10 hr, route oral; details: in vivo; in short: as §3
[5] = tested on: Plasma; test: Tmax in healthy human plasma assessed as metabolite BAY 78-1787 Tmax at 80 mg, po administered as four 20 mg immediate release tablets daily for 3 days during 10 hrs overnight fasting state measured after 1 day; assay type: ADME, organism-based; details: in vivo, 24 h; in short: as §1
[6] = tested on: Plasma; test: Ratio of AUC (0 to infinity) for metabolite BAY 78-1787 to AUC (0 to infinity) for compound in healthy human plasma at 80 mg, po administered as single dose for 3 days measured after 3 days; assay type: ADME, organism-based; details: in vivo, 72 h; in short: as §2
[7] = tested on: Plasma; test: Half life in healthy human plasma assessed as metabolite BAY 78-1787 Half life at 40 mg, po administered as two 20 mg immediate release tablets daily for 3 days during 10 hrs overnight fasting state measured after 3 day; assay type: ADME, organism-based; details: in vivo, 72 h
In short: (§4)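 Healthy Caucasian males took tablets once daily for 3 days with 240 ml water after a 10-h fast. Heparinised blood was drawn predose and at 0.25–14 h after the first and last doses. Plasma parent drug and metabolites M1–M3 were measured by LC/MS-MS (MRM, deuterated internal standard). Noncompartmental analysis gave Cmax observed, t1/2 = 0.693/kel and MRT = AUMC/AUC. Values are geometric means.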

[8] = tested on: Plasma; test: Half-life in healthy human plasma assessed as metabolite BAY 78-1787 half-life at 80 mg, po administered as single ascending doses during 10 hrs overnight fasting state; assay type: ADME, organism-based; details: in vivo
In short: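 Healthy Caucasian male volunteers, single oral dose with 240 ml water after a 10-h overnight fast. Heparinised venous blood was drawn predose and at 0.25–14 h. Plasma was stored frozen. Parent drug and metabolites M1–M3 were measured by LC/MS-MS (MRM, deuterated internal standard). Noncompartmental analysis gave Cmax observed, t1/2 = 0.693/kel (terminal regression) and MRT = AUMC/AUC. Values are geometric means.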

[9] = tested on: Plasma; test: Tmax in healthy human plasma assessed as metabolite BAY 78-1787 Tmax at 80 mg, po administered as four 20 mg immediate release tablets daily for 3 days during 10 hrs overnight fasting state measured after 3 day; assay type: ADME, organism-based; details: in vivo, 72 h; in short: as §1
[10] = tested on: Plasma; test: Ratio of AUC (0 to infinity) for metabolite BAY 78-1787 to AUC (0 to infinity) for compound in healthy human plasma at 40 mg, po administered as single dose for 3 days measured after 3 days; assay type: ADME, organism-based; details: in vivo, 72 h; in short: as §2
[11] = tested on: Plasma; test: Cmax in healthy human plasma assessed as metabolite BAY 78-1787 Cmax at 80 mg, po administered as four 20 mg immediate release tablets daily for 3 days during 10 hrs overnight fasting state measured after 3 day; assay type: ADME, organism-based; design: dose 80 mg, route oral; details: in vivo, 72 h; in short: as §3
[12] = tested on: Plasma; test: AUC (0 to infinity) in healthy human plasma assessed as metabolite BAY 78-1787 AUC (0 to infinity) at 80 mg, po administered as single ascending doses during 10 hrs overnight fasting state; assay type: ADME, organism-based; design: dose 80 mg, time infinity, route oral; details: in vivo
In short: (§5)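 Healthy Caucasian male volunteers, single oral dose of 80 mg as four 20-mg immediate-release tablets, taken with 240 ml water after a 10-h overnight fast. Lithium-heparin venous blood was drawn predose and at 0.25–14 h, and plasma was stored frozen. Metabolites M1/M2/M3 were measured by LC/MS-MS (positive-ion MRM, deuterated internal standard). Noncompartmental analysis, AUC by log-linear trapezoidal rule extrapolated to infinity (Clast/kel), geometric means.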

[13] = tested on: Plasma; test: Cmax in healthy human plasma assessed as metabolite BAY 78-1787 Cmax at 80 mg, po administered as single ascending doses during 10 hrs overnight fasting state; assay type: ADME, organism-based; design: dose 80 mg, route oral; details: in vivo; in short: as §5
[14] = tested on: Plasma; test: AUC in healthy human plasma assessed as metabolite BAY 78-1787 AUC at 40 mg, po administered as two 20 mg immediate release tablets daily for 3 days during 10 hrs overnight fasting state measured after 1 day; assay type: ADME, organism-based; design: dose 40 mg, time < 10 hr, route oral; details: in vivo; in short: as §3
[15] = tested on: Plasma; test: Half life in healthy human plasma assessed as metabolite BAY 78-1787 Half life at 80 mg, po administered as four 20 mg immediate release tablets daily for 3 days during 10 hrs overnight fasting state measured after 1 day; assay type: ADME, organism-based; details: in vivo, 24 h; in short: as §4
[16] = tested on: Plasma; test: Ratio of AUC (0 to infinity) for metabolite BAY 78-1787 to AUC (0 to infinity) for compound in healthy human plasma at 80 mg, po administered as single dose for 3 days measured after 1 day; assay type: ADME, organism-based; details: in vivo, 24 h; in short: as §2
[17] = tested on: Plasma; test: AUC in healthy human plasma assessed as metabolite BAY 78-1787 AUC at 80 mg, po administered as four 20 mg immediate release tablets daily for 3 days during 10 hrs overnight fasting state measured after 3 day; assay type: ADME, organism-based; design: dose 80 mg, time < 10 hr, route oral; details: in vivo; in short: as §3
[18] = tested on: Plasma; test: Half life in healthy human plasma assessed as metabolite BAY 78-1787 Half life at 40 mg, po administered as two 20 mg immediate release tablets daily for 3 days during 10 hrs overnight fasting state measured after 1 day; assay type: ADME, organism-based; details: in vivo, 24 h; in short: as §4
[19] = tested on: Plasma; test: Tmax in healthy human plasma assessed as metabolite BAY 78-1787 Tmax at 40 mg, po administered as two 20 mg immediate release tablets daily for 3 days during 10 hrs overnight fasting state measured after 1 day; assay type: ADME, organism-based; details: in vivo, 24 h; in short: as §1
[20] = tested on: Plasma; test: Half life in healthy human plasma assessed as metabolite BAY 78-1787 Half life at 80 mg, po administered as four 20 mg immediate release tablets daily for 3 days during 10 hrs overnight fasting state measured after 3 day; assay type: ADME, organism-based; details: in vivo, 72 h; in short: as §4
[21] = tested on: Plasmodium falciparum; test: Antimalarial activity against Plasmodium falciparum K1 in human plasma assessed as inhibition of hypoxanthine uptake by intraerythrocytic malaria parasites by hypoxanthine incorporation assay; assay type: functional, organism-based
In short: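 K1 or TM90-C2A parasites were sorbitol-synchronized and cultured in RPMI 1640. Drug was diluted in drug-free human serum (0.04–40 ng/ml) or subject plasma was diluted twofold (8–8,192). Parasites were added at 2% hematocrit, 1% parasitemia (>95% rings), and [3H]hypoxanthine uptake was measured over 48 h. IC50 or ID50 came from concentration or dilution-response curves. Equivalent concentration = ID50 × IC50.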

[22] = tested on: Plasma; test: Cmax in healthy human plasma assessed as metabolite BAY 78-1787 Cmax at 40 mg, po administered as two 20 mg immediate release tablets daily for 3 days during 10 hrs overnight fasting state measured after 3 day; assay type: ADME, organism-based; design: dose 40 mg, route oral; details: in vivo, 72 h; in short: as §3
[23] = tested on: Plasma; test: AUC in healthy human plasma assessed as metabolite BAY 78-1787 AUC at 40 mg, po administered as two 20 mg immediate release tablets daily for 3 days during 10 hrs overnight fasting state measured after 3 day; assay type: ADME, organism-based; design: time < 10 hr, dose 40 mg, route oral; details: in vivo; in short: as §3
[24] = tested on: Plasma; test: Cmax in healthy human plasma assessed as metabolite BAY 78-1787 Cmax at 80 mg, po administered as four 20 mg immediate release tablets daily for 3 days during 10 hrs overnight fasting state measured after 1 day; assay type: ADME, organism-based; design: dose 80 mg, route oral; details: in vivo; in short: as §3

## C[C@H]1[C@H](N2C=CS(=O)(=O)CC2)O[C@@H]2O[C@]3(C)CC[C@H]4[C@H](C)CC[C@@H]1[C@@]24OO3
[1]
  Tmax: 1.75 h
[2]
  Ratio: 0.63
[3]
  Cmax: 51.7 ng/mL
[4]
  AUC: 296 ng·h/mL
[5]
  Tmax: 2 h
[6]
  Ratio: 0.79
[7]
  t1/2: 1.54 h
[8]
  t1/2: 2.78 h
[9]
  Tmax: 1.5 h
[10]
  Ratio: 0.62
[11]
  Cmax: 85.3 ng/mL
[12]
  AUC: 315.4 ng·h/mL
[13]
  Cmax: 121.1 ng/mL
[14]
  AUC: 112.6 ng·h/mL
[15]
  t1/2: 2.13 h
[16]
  Ratio: 0.89
[17]
  AUC: 255.2 ng·h/mL
[18]
  t1/2: 1.9 h
[19]
  Tmax: 1.75 h
[20]
  t1/2: 1.63 h
[21]
  IC50: 1.7 ng/mL (≈ 4.26 nM)
[22]
  Cmax: 47.8 ng/mL
[23]
  AUC: 112.3 ng·h/mL
[24]
  Cmax: 112.6 ng/mL
